The record followed here is ChEMBL document CHEMBL1126595, “Studies directed toward the design of orally active renin inhibitors. 2. Development of the efficacious, bioavailable renin inhibitor (2S)-2-benzyl-3- [[(1-methylpiperazin-4-yl)sulfonyl]propionyl]-3-thiazol-4-yl-L-alanine amide of (2S,3R,4S)-2-amino-1-cyclohexyl-3,4-dihydroxy-6-methylheptane …” (J Med Chem, 1993).

SMILES strings stand for the structures. Converted amounts (≈) assume the structure as drawn.

Data set [1] in a line: Bioavailability in the systemic circulation after 10 minutes was determined after intraduodenal dose of 10 mg/kg in rat by HPLC method. The following applies: plasma (systemic circulation), read-out: Plasma level. The format is ADME, organism-based. A digest of the protocol:
(§1)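 Screening model in anesthetized rats given 10 mg/kg intraduodenally. Formulation was ethanol stock with 110 mol % HCl, diluted with aqueous hydroxypropyl methylcellulose to 25% ethanol. Systemic and portal blood drawn at 10 and 30 min in the same animals. Drug level (ng/mL) measured by HPLC or renin inhibition assay. Mean ± SEM, n = 3 unless noted.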

Data set [2] is described as follows: Bioavailability in the systemic circulation after 30 minutes was determined after intraduodenal dose of 10 mg/kg in rat by HPLC method. Format: ADME, organism-based. The conditions noted are these: plasma (systemic circulation), read-out: Plasma level. A digest of the protocol: as §1
Data set [3] is described as follows: Integrated area under the plasma drug level-time curve was determined in systemic circulation after intraduodenal dose of 10 mg/kg in rat. The format is ADME, organism-based. More on the design: dose 10 mg/kg, route intraduodenal. The gist of the method:
(§2)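 Intraduodenal 10 mg/kg to anesthetized rats or ferrets. Compound dissolved in ethanol with 110 mol % HCl, then diluted in aqueous hydroxypropyl methylcellulose to 25% ethanol (10 mg/mL). Plasma sampled id rat 15, 30, 60, 120 min; id ferret 5, 15, 30, 60, 120, 180 min. Drug measured by renin inhibition assay or HPLC. AUC in ng h/mL. Bioavailability is relative to iv 1.0 mg/kg (rat) or 0.3 mg/kg (ferret).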

The nature of data set [4]: Integrated area under the plasma drug level-time curve was determined in systemic circulation after intraduodenal dose of 10 mg/kg in ferret. Format: ADME, organism-based, Mustela putorius furo. More on the design: dose 10 mg/kg, route intraduodenal. The gist of the method:
as §2

A short description of data set [5]: Bioavailability in the portal circulation after 30 minutes was determined after intraduodenal dose of 10 mg/kg in rat by HPLC method. Format: ADME, organism-based. The following applies: plasma (portal circulation), read-out: Plasma level. A digest of the protocol:
as §1

Data set [6] in a line: Bioavailability in ferret (dose 10 mg/kg i.d.). Format: ADME, organism-based, Mustela putorius furo. The following applies: in vivo. The gist of the method:
as §2

A short description of data set [7]: Bioavailability in the portal circulation after 10 minutes was determined after intraduodenal dose of 10 mg/kg in rat by HPLC method. Format: ADME, organism-based. The conditions noted are these: plasma (portal circulation), read-out: Plasma level. A digest of the protocol: as §1
Data set [8] can be described thus: Peak concentration was determined in systemic circulation after intraduodenal dose of 10 mg/kg in rat. The following applies: in vivo, read-out: Activity. More on the design: dose 10 mg/kg, route intraduodenal. The format is ADME, organism-based. The gist of the method:
as §2

Data set [9] in a line: Peak concentration was determined in systemic circulation after intraduodenal dose of 10 mg/kg in ferret. The format is ADME, organism-based, Mustela putorius furo. More on the design: dose 10 mg/kg, route intraduodenal. The following applies: in vivo, read-out: Activity. A digest of the protocol: as §2
Data set [10] in a line: Partition coefficient in the octanol/water phase at pH 7.4. Format: physicochemical. The gist of the method:
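log P measured by octanol/water partition at pH 7.4.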

In another data set the target is T1, Renin (Homo sapiens, UniProt P00797).
T1 sequence (P00797 whole entry): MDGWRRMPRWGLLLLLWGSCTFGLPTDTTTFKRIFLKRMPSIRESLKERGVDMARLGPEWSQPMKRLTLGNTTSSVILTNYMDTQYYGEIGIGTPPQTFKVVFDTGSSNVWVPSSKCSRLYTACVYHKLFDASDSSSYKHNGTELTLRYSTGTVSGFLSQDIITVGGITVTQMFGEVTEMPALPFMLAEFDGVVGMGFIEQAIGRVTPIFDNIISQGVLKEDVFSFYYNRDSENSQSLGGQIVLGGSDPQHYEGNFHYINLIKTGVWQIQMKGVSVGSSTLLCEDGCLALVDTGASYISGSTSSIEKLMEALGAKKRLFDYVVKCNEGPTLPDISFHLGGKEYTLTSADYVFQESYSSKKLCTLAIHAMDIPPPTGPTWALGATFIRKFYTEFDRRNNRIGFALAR
The data set is described as follows: Inhibitory concentration against human plasma renin at pH 7.4. The format is cell-free.

Data set [11] in a line: Bioavailability in rat (dose 10 mg/kg i.d.). Format: ADME, organism-based. The conditions noted are these: in vivo. A digest of the protocol:
as §2

Data set [12] can be described thus: Solubility at pH 7.4. Format: physicochemical. The conditions noted are these: buffer.
Data set [13] can be described thus: Bioavailability in the systemic circulation after 10 minutes was determined after intraduodenal dose of 10 mg/kg in rat by renin inhibition assay. The format is ADME, organism-based. The conditions noted are these: plasma (systemic circulation), read-out: Plasma level. The gist of the method:
as §1

Data set [14] is described as follows: Bioavailability in the portal circulation after 10 minutes was determined after intraduodenal dose of 10 mg/kg in rat by renin inhibition assay. The format is ADME, organism-based. The conditions noted are these: plasma (portal circulation), read-out: Plasma level. A digest of the protocol:
as §1

The nature of data set [15]: Bioavailability in the systemic circulation after 30 minutes was determined after intraduodenal dose of 10 mg/kg in rat by renin inhibition assay. Format: ADME, organism-based. The conditions noted are these: plasma (systemic circulation), read-out: Plasma level. A digest of the protocol: as §1
Data set [16] in a line: Bioavailability in the portal circulation after 30 minutes was determined after intraduodenal dose of 10 mg/kg in rat by renin inhibition assay. The format is ADME, organism-based. The conditions noted are these: plasma (portal circulation), read-out: Plasma level. A digest of the protocol:
as §1

In general, AUC refers to the area under the concentration-time curve, a measure of exposure. A low value points to less exposure. One may read the bioavailability as dose-corrected exposure relative to a reference, in per cent. A low value points to poor availability. Broadly, the logD is the decadic logarithm of the distribution of all forms, ionised or not, between an organic phase and buffer at a given pH. Low readings indicate lower lipophilicity, high ones higher lipophilicity. Usually IC50 stands for the concentration needed to halve the response being measured. A low value points to inhibition by little substance. `CC(C)C[C@H](O)[C@H](O)[C@H](CC1CCCCC1)NC(=O)[C@H](Cc1cscn1)NC(=O)[C@H](Cc1ccccc1)CS(=O)(=O)C1CN(C)C1`: the concentration at 10 min is 510 ng/mL in data set [1] and 1800 ng/mL in [7]. The results for the concentration at 0.5 h in data set [2] and in [5] were 550 ng/mL and 1900 ng/mL, respectively. Also, the AUC in [3] was 1300 ng·h/mL; in data set [4], 2000 ng·h/mL. Also, the bioavailability in data set [6] and in [11] was 80% throughout. For the same molecule, the figures for the Cmax in data set [8] and in data set [9] were 850 ng/mL and 790 ng/mL, respectively. Also, in data set [10], the logD was found to be 3.89. This molecule also displayed an IC50 against Renin of 3.9 nM.
What is called solubility is the dissolved amount per volume that the medium holds. A high value points to much dissolved substance. In the case of `CC(C)C[C@H](O)[C@H](O)[C@H](CC1CCCCC1)NC(=O)[C@H](Cc1cscn1)NC(=O)[C@@H](CC(=O)N(C)CCn1ccnc1)Cc1ccccc1`, the concentration at 10 min was determined as 57 ng/mL in data set [1] and 400 ng/mL in data set [7]. In addition, the results for the concentration at 0.5 h in data set [2] and in [5] were 190 ng/mL and 810 ng/mL, respectively. The logD in data set [10] is 4.01. Also, 1.3 nM corresponded to half-maximal inhibition against Renin (IC50). The molecule further came in with a solubility in [12] of 120 µg/mL (≈ 173 µM).
For the molecule `CC(C)C[C@H](O)[C@H](O)[C@H](CC1CCCCC1)NC(=O)[C@H](Cc1cscn1)NC(=O)[C@@H](CC(=O)N(C)CCN(C)C)Cc1ccccc1`, the concentration at 10 min in data set [13] worked out at 600 ng/mL; in [14] it was 1600 ng/mL. Besides, the pH-dependent lipophilicity (logD) in data set [10] worked out at 3.11. On Renin, the 50% inhibitory concentration (IC50) was 9.4 nM. Moreover, the concentration at 0.5 h in [15] stood at 450 ng/mL; in data set [16] it was 780 ng/mL.
Take `COCCOCOCCN(C)C(=O)C[C@@H](Cc1ccccc1)C(=O)N[C@@H](Cc1cscn1)C(=O)N[C@@H](CC1CCCCC1)[C@@H](O)[C@@H](O)CC(C)C`: the concentration at 10 min in data set [13] turned out to be 300 ng/mL; in data set [14], 3100 ng/mL. In addition, the logD in data set [10] was over 4.6. On Renin, this molecule had an IC50 of 1.6 nM. Moreover, the concentration at 0.5 h came to 570 ng/mL in data set [15] and 3100 ng/mL in [16]. The molecule further had a solubility in data set [12] of 180 µg/mL (≈ 246 µM).
As for `CC(C)C[C@H](O)[C@H](O)[C@H](CC1CCCCC1)NC(=O)[C@H](Cc1cscn1)NC(=O)[C@@H](CC(=O)N(C)CCN1CCOCC1)Cc1ccccc1`, the AUC in [4] is 1200 ng·h/mL. Also, in data set [6], the bioavailability is 85%. The Cmax in data set [9] worked out at 860 ng/mL. The log distribution coefficient (logD) in [10] came out at 4.15. In addition, the 50% inhibitory concentration (IC50) against Renin was found to be 4.1 nM. In addition, in data set [15], the concentration at 0.5 h came to 570 ng/mL.
On to `COCCOCOCCN(C)C(=O)C[C@@H](Cc1ccccc1)C(=O)N[C@@H](Cc1c[nH]cn1)C(=O)N[C@@H](CC1CCCCC1)[C@@H](O)[C@@H](O)CC(C)C`, for which the concentration at 10 min was found to be 68 ng/mL in data set [1] and 1900 ng/mL in [7]. In addition, the concentration at 0.5 h in [2] is 50 ng/mL; in data set [5], 370 ng/mL. Besides, the IC50 on Renin was 0.8 nM. The same molecule displayed a solubility in [12] of 180 µg/mL (≈ 251 µM).
For `CC(C)C[C@H](O)[C@H](O)[C@H](CC1CCCCC1)NC(=O)[C@H](Cc1cscn1)NC(=O)[C@@H](CC(=O)NCCc1ccccn1)Cc1ccccc1`, at Renin, the IC50 was 37 nM.
As for `CC(C)C[C@H](O)[C@H](O)[C@H](CC1CCCCC1)NC(=O)[C@H](Cc1cscn1)NC(=O)[C@H](Cc1ccccc1)CS(=O)(=O)C(C)(C)C`, the concentration at 10 min in data set [13] turned out to be 22 ng/mL; in [14], 830 ng/mL. The logD in data set [10] was over 4.2. Also, the concentration at 0.5 h in [15] came to 29 ng/mL; in data set [16] it was 500 ng/mL.
